Test [1] deals with HCT-116. Briefly: Induction of apoptosis in human HCT-116 cells assessed as PARP cleavage at 0.5 uM measured after 6 hrs by western blot assay. The class given is functional, cell-based. The procedure, abridged:
(§1)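 Cells exposed to 0.5 µM for 6 h. Lysates resolved by SDS-PAGE and blotted to PVDF, blocked in 5% milk/TBST, probed with primary antibodies at 1:1000, ECL detection. Apoptosis scored as the densitometric ratio of cleaved PARP band to intact PARP band; mean ± SD, n = 3.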

Test [2] relates to MDA-MB-231. Briefly: Induction of apoptosis in human MDA-MB-231 cells assessed as PARP cleavage at 0.5 uM measured after 6 hrs by western blot assay. The class given is functional, cell-based. The procedure, abridged:
as §1

The subject of test [3] is HCT-116. Briefly: Cytotoxicity against human HCT-116 cells assessed as inhibition of cell growth measured after 24 hrs by MTT assay. The test is classed as functional, cell-based. In a few lines: (§2)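 MTT viability assay, 24 h exposure to a concentration series, 10^4 cells/well. Cancer lines were in DMEM (BT549, MDA-MB-231) or RPMI-1640 (HCT116, SW620) with 10% FBS. MCF10A and NCM460 were in DMEM with 20% FBS and 10 ng/ml EGF. MTT at 5 mg/mL for 4 h at 37 °C, formazan dissolved in DMSO, A490. IC50 from curve fit; mean ± SD, at least 6 experiments.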

The test system of the next test is MCF-10A. Briefly: Cytotoxicity against human MCF-10A cells assessed as inhibition of cell growth measured after 24 hrs by MTT assay. The class given is cell-based. The procedure, abridged:
as §2

A further test has as its system BT-549. Briefly: Cytotoxicity against human BT-549 cells assessed as inhibition of cell growth measured after 24 hrs by MTT assay. The test is classed as functional, cell-based. The settings on record: BT-549, 24 h. The procedure, abridged: as §2
In test [4] the test system is MDA-MB-231. In words: Induction of apoptosis in human MDA-MB-231 cells assessed as PARP cleavage at 0.5 uM measured after 6 hrs by western blot assay relative to Di(1H-indol-3-yl)(4-(trifluoromethyl)phenyl)methylium methanesulfonate. The test is classed as functional. The procedure, abridged:
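MDA-MB-231 in DMEM with 10% FBS, 0.5 µM for 6 h, then PARP western blot with 1:1000 primary antibodies and ECL. Cleaved PARP/PARP band intensity ratio expressed relative to the reference methylium methanesulfonate, whose ratio was set to 1. Mean ± SD, n = 3.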

The test system of a further test is SW-620. In words: Cytotoxicity against human SW-620 cells assessed as inhibition of cell growth measured after 24 hrs by MTT assay. The test is classed as functional, cell-based. The settings on record: SW-620, 24 h. The procedure, abridged:
as §2

Another test has as its system NCM460. In words: Cytotoxicity against human NCM460 cells assessed as inhibition of cell growth measured after 24 hrs by MTT assay. The test is classed as cell-based. The procedure, abridged: as §2
For test [5], the system named is MDA-MB-231. In words: Cytotoxicity against human MDA-MB-231 cells assessed as inhibition of cell growth measured after 24 hrs by MTT assay. The test is classed as functional, cell-based. The conditions noted are these: MDA-MB-231, 24 h. The procedure, abridged: as §2
For test [6], the system named is MEF. In words: Induction of apoptosis in mouse MEF cells lacking Nur77 assessed as PARP cleavage at 0.5 uM measured after 6 hrs by western blot assay. The test is classed as functional, cell-based. The procedure, abridged:
(§3)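 Wild-type, Nur77−/− or Bcl-2−/− mouse embryonic fibroblasts grown in DMEM with 10% FBS and treated with 0.5 µM for 6 h. PARP cleavage detected by western blot, primary antibodies at 1:1000, ECL.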

Test [7] has as its system MEF. Briefly: Induction of apoptosis in wild type mouse MEF cells assessed as PARP cleavage at 0.5 uM measured after 6 hrs by western blot assay. The class given is functional, cell-based. In a few lines:
as §3

Test [8] deals with MEF. Briefly: Induction of apoptosis in mouse MEF cells deficient in Bcl2 assessed as PARP cleavage at 0.5 uM measured after 6 hrs by Western blot assay. The class given is functional, cell-based. In a few lines:
as §3

Calls of active or inactive are those of the source. No cut-off for these calls is given here.

Consider `c1coc([C+](c2c[nH]c3ccccc23)c2c[nH]c3ccccc23)c1`, for which the outcome with HCT-116 [1] was Active. The outcome with MDA-MB-231 [2] was inactive.
For `Oc1cccc([C+](c2c[nH]c3ccccc23)c2c[nH]c3ccccc23)c1`, in the test with HCT-116 [1], the result was Active. Also, the outcome in the test on MDA-MB-231 [2] was inactive.
Regarding `FC(F)(F)c1ccccc1[C+](c1c[nH]c2ccccc12)c1c[nH]c2ccccc12`, the outcome in the test with HCT-116 [1] and in the test with MDA-MB-231 [2] was inactive.
As to `Clc1cccc([C+](c2c[nH]c3ccccc23)c2c[nH]c3ccccc23)c1`, the outcome in the test on HCT-116 [1] was Active. Also, the outcome in the test on MDA-MB-231 [2] was inactive.
On the same counts, the results for `CC(C)(C)c1ccc([C+](c2c[nH]c3ccccc23)c2c[nH]c3ccccc23)cc1` are “inactive” and “inactive”.
Turning to `FC(F)(F)c1cccc([C+](c2c[nH]c3ccccc23)c2c[nH]c3ccccc23)c1.[Cl-]`, the IC50 in the test with HCT-116 [3] (Homo sapiens, HCT-116, 24 h) stood at 310 nM; in the test on MCF-10A (Homo sapiens, MCF-10A, 24 h) it was 5.03 µM; with BT-549, 70 nM; with SW-620, 130 nM; in the test on NCM460 (Homo sapiens, NCM460, 24 h), 10 µM; in the test on MDA-MB-231 [5], 290 nM. Moreover, the result in the test on HCT-116 [1] and with MDA-MB-231 [2] was Active. The “fold change (FC)” value with MDA-MB-231 [4] is recorded as 1.76.
For the compound `FC(F)(F)c1ccc([C+](c2c[nH]c3ccccc23)c2c[nH]c3ccccc23)cn1`, the outcome in the test on MEF [6] and in the test on MEF [8] was inactive. Also, the result in the test on MEF [7], in the test on HCT-116 [1] and in the test with MDA-MB-231 [2] was Active. The concentration for half-maximal inhibition (IC50) in the test with HCT-116 [3] (Homo sapiens, HCT-116, 24 h) worked out at 350 nM; in the test with MCF-10A (Homo sapiens, MCF-10A, 24 h), 2.98 µM; in the test on BT-549, 50 nM; in the test on SW-620, 140 nM; with NCM460 (Homo sapiens, NCM460, 24 h) it was 8.1 µM; with MDA-MB-231 [5], 230 nM.
For `FC(F)(F)c1ccc([C+](c2c[nH]c3ccccc23)c2c[nH]c3ccccc23)c(C(F)(F)F)c1`, the result in the test with HCT-116 [1] and with MDA-MB-231 [2] was inactive.
For `Fc1cccc([C+](c2c[nH]c3ccccc23)c2c[nH]c3ccccc23)c1`, the outcome in the test with HCT-116 [1] and in the test on MDA-MB-231 [2] was Active.
With `Cn1cc([C+](c2ccc(C(F)(F)F)cc2)c2cn(C)c3ccccc23)c2ccccc21`, in the test on HCT-116 [1], the outcome was inactive. Moreover, in the test with MDA-MB-231 [2], the result was Active.
Consider `FC(F)(F)c1ccc([C+](c2c[nH]c3ccccc23)c2c[nH]c3ccccc23)cc1`, for which the IC50 with HCT-116 [3] (hct-116) was 260 nM; in the test on MCF-10A (mcf-10a) it was 3.58 µM; in the test on NCM460 (ncm460) it was 5.13 µM.
As to `Clc1ccccc1[C+](c1c[nH]c2ccccc12)c1c[nH]c2ccccc12`, the outcome in the test on HCT-116 [1] and in the test with MDA-MB-231 [2] was inactive.
Regarding `CCCn1cc([C+](c2ccc(C(F)(F)F)cc2)c2c[nH]c3ccccc23)c2ccccc21`, the outcome in the test with MEF [6] and in the test on MEF [8] was inactive. For the same compound, the outcome in the test with MEF [7], in the test on HCT-116 [1] and in the test with MDA-MB-231 [2] was Active. The half-maximal inhibitory concentration (IC50) with HCT-116 [3] (Homo sapiens, HCT-116, 24 h) came out at 350 nM; in the test with MCF-10A (Homo sapiens, MCF-10A, 24 h), 1.31 µM; with BT-549, 100 nM; in the test with SW-620, 160 nM; with NCM460 (Homo sapiens, NCM460, 24 h), 5.09 µM; in the test on MDA-MB-231 [5], 170 nM.
Take `COc1ccc([C+](c2c[nH]c3ccccc23)c2c[nH]c3ccccc23)cc1`: the outcome in the test with HCT-116 [1] and in the test with MDA-MB-231 [2] was inactive.
On to `Fc1ccccc1[C+](c1c[nH]c2ccccc12)c1c[nH]c2ccccc12`, for which the result in the test on HCT-116 [1] and in the test with MDA-MB-231 [2] was inactive.
`CS(=O)(=O)[O-].c1ccc([C+](c2c[nH]c3ccccc23)c2c[nH]c3ccccc23)cc1`: the outcome in the test on HCT-116 [1] was inactive. Besides, in the test with MDA-MB-231 [2], the outcome was Active. Also, the “fold change (FC)” value with MDA-MB-231 [4] amounted to 0.01.
As to `COC(=O)c1ccc([C+](c2c[nH]c3ccccc23)c2c[nH]c3ccccc23)cc1`, the result in the test with HCT-116 [1] and in the test on MDA-MB-231 [2] was Active.
Regarding `Oc1ccccc1[C+](c1c[nH]c2ccccc12)c1c[nH]c2ccccc12`, the outcome in the test on HCT-116 [1] and with MDA-MB-231 [2] was inactive.
On to `CCCCn1cc([C+](c2ccc(C(F)(F)F)cc2)c2c[nH]c3ccccc23)c2ccccc21`, for which the outcome in the test on HCT-116 [1] and with MDA-MB-231 [2] was Active.
As to `c1ccc(-c2ccc([C+](c3c[nH]c4ccccc34)c3c[nH]c4ccccc34)cc2)cc1`, the outcome with HCT-116 [1] and with MDA-MB-231 [2] was Active.
Consider `CCCCCn1cc([C+](c2ccc(C(F)(F)F)cc2)c2c[nH]c3ccccc23)c2ccccc21`, for which the outcome in the test on HCT-116 [1] and in the test with MDA-MB-231 [2] was inactive.
Regarding `Fc1ccc([C+](c2c[nH]c3ccccc23)c2c[nH]c3ccccc23)cc1`, the outcome in the test on HCT-116 [1] and with MDA-MB-231 [2] was Active.
In the case of `O=C(O)c1ccc([C+](c2c[nH]c3ccccc23)c2c[nH]c3ccccc23)cc1`, the outcome with HCT-116 [1] was Active. The outcome in the test on MDA-MB-231 [2] was inactive.
On to `Clc1ccc([C+](c2c[nH]c3ccccc23)c2c[nH]c3ccccc23)cc1`, for which the result in the test with HCT-116 [1] was Active. The result in the test on MDA-MB-231 [2] was inactive.
In the case of `c1ccc2c([C+](c3c[nH]c4ccccc34)c3c[nH]c4ccccc34)c[nH]c2c1`, the outcome in the test on HCT-116 [1] was Active. In addition, the outcome in the test on MDA-MB-231 [2] was inactive.
For `CCc1ccc([C+](c2c[nH]c3ccccc23)c2c[nH]c3ccccc23)cc1` the same measures were “inactive” and “inactive”.
On the same counts, the results for `Cc1ccc([C+](c2c[nH]c3ccccc23)c2c[nH]c3ccccc23)cc1` are “inactive” and “inactive”.
For `Oc1ccc([C+](c2c[nH]c3ccccc23)c2c[nH]c3ccccc23)cc1`, in the test with HCT-116 [1], the outcome was inactive. Besides, the result in the test on MDA-MB-231 [2] was Active.
For `c1ccc2c([C+](c3c[nH]c4ccccc34)c3csc4ccccc34)c[nH]c2c1` the same measures were “Active” and “inactive”.
As for `c1cncc([C+](c2c[nH]c3ccccc23)c2c[nH]c3ccccc23)c1`, the outcome with HCT-116 [1] was Active. Further, the outcome with MDA-MB-231 [2] was inactive.
In the case of `Cc1cccc([C+](c2c[nH]c3ccccc23)c2c[nH]c3ccccc23)c1`, the outcome in the test with HCT-116 [1] was Active. For the same compound, the result in the test with MDA-MB-231 [2] was inactive.
For `COc1cccc([C+](c2c[nH]c3ccccc23)c2c[nH]c3ccccc23)c1`, the outcome in the test with HCT-116 [1] was Active. The outcome in the test with MDA-MB-231 [2] was inactive.
For `O=[N+]([O-])c1ccc([C+](c2c[nH]c3ccccc23)c2c[nH]c3ccccc23)cc1` the same measures were “Active” and “inactive”.
For `c1csc([C+](c2c[nH]c3ccccc23)c2c[nH]c3ccccc23)c1` the same measures were “Active” and “inactive”.

Values taken from ChEMBL document CHEMBL4819003, “Optimization of novel oxidative DIMs as Nur77 modulators of the Nur77-Bcl-2 apoptotic pathway” (Eur J Med Chem, 2021).
